We go through 2 compounds from article PMC7458062 (ACS Infectious Diseases, 2020).

For one experiment, the system named is E. coli DH10B blaCTX-M-9. The class given is cell-based. The settings on record: Escherichia coli, read-out: MIC of FEP, E. coli, DH10B blaCTX-M-9.
Experiment [1] deals with P. aeruginosa 18SH strain, blaPDC. The class given is cell-based. Conditions: Pseudomonas aeruginosa, read-out: MIC of CAZ, P. aer. 18SH blaPDC. In outline:
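CLSI broth microdilution in Mueller-Hinton broth, with inoculum at 6 × 10^4 cfu/mL final. Ceftazidime was tested from 128 to 0.06 μg/mL, with test compound held constant at 4 μg/mL. Plates were incubated overnight at 37 °C and MICs were recorded the next day.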

As to `CO/N=C(\C(=O)N[C@@H]1C(=O)N2C(C(=O)[O-])=C(C[N+]3(C)CCCC3)CS[C@H]12)c1csc(N)n1` [FEP, cefepime], in the experiment on E. coli DH10B blaCTX-M-9, the minimal inhibitory concentration (MIC) (commonly the least concentration at which growth counts as inhibited) worked out at 8 µg/mL.
Consider `CC(C)(O/N=C(\C(=O)N[C@@H]1C(=O)N2C(C(=O)[O-])=C(C[n+]3ccccc3)CS[C@H]12)c1csc(N)n1)C(=O)O` [CAZ, ceftazidime], for which the MIC in experiment [1] turned out to be 64 µg/mL.
